Assay [1] concerns MAC15A. Put plainly: Cytotoxicity against MAC15a cells when the drug is exposed for a time of 1 hr. The assay is classed as functional, cell-based. Particulars: Mus musculus.
Assay [2] deals with Plasmodium falciparum. Kind of assay: In vitro inhibitory activity against chloroquine-resistant Plasmodium falciparum K1. Format: functional, organism-based. An outline of the steps:
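Early ring-stage parasites in human A+ erythrocytes, RPMI 1640 with A+ serum and glucose. Twofold serial dilutions in duplicate from DMSO stocks (final DMSO ≤0.5%), 2.5% hematocrit, 1% parasitemia. Incubated 48 h at 37 °C under 93% N2/3% O2/4% CO2. Growth read as parasite lactate dehydrogenase activity (APAD/NBT reagent, 15 min, OD 550 nm). IC50 by linear regression, at least three separate determinations.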

Assay [3] addresses T1, Histidine-rich protein PFHRP-II (Plasmodium falciparum) (UniProt P05227).
T1 sequence (whole entry): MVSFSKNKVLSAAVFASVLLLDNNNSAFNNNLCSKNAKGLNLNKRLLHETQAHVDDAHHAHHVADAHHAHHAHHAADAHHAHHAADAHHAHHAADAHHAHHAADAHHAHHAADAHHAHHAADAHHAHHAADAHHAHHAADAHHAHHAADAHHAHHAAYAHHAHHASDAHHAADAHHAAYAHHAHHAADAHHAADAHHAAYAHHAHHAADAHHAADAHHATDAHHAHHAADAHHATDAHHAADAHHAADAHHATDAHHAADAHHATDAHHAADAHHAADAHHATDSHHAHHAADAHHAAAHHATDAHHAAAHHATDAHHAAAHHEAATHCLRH
Put plainly: Inhibition of beta-hematin formation; Yes. The assay is classed as functional.

Assay [4] concerns A549. Kind of assay: Cytotoxicity against A549 cells when the drug is exposed for a time of 1 hr. The assay is classed as functional, cell-based. The note with it: Homo sapiens, A549, 1 h.
In assay [5] the test system is Plasmodium falciparum. Put plainly: In vitro inhibitory activity against chloroquine-sensitive Plasmodium falciparum HB3.
The subject of assay [6] is DLD-1. Put plainly: Cytotoxicity against DLD-1 cells when the drug is exposed for a time of 1 hr. Format: functional, cell-based. Particulars: Homo sapiens, DLD-1, 1 h.
Assay [7] has as its system A549. Kind of assay: Cytotoxicity against A549 cells when the drug is exposed for a time of 96 hrs. Format: functional, cell-based. The note with it: Homo sapiens, A549, 96 h.
For assay [8], the system named is DLD-1. Put plainly: Cytotoxicity against DLD-1 cells when the drug is exposed for a time of 96 hrS. The note with it: Homo sapiens, DLD-1, 96 h. The assay is classed as functional, cell-based.
Assay [9] relates to MAC15A. Put plainly: Cytotoxicity against MAC15a cells when the drug is exposed for a time of 96 hr. The assay is classed as functional, cell-based. The note with it: Mus musculus.
The test system of the next assay is Mus musculus. Put plainly: Inhibitory activity against Plasmodium berghei (ANKA) in mice at a dose of 20 mg/kg for 4 days. Format: functional. Also on record: scale not given: the % may be the effect or the level left. Put shortly: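 Peters' 4-day suppressive test. Female BALB/c mice (18-20 g) were inoculated iv with 1 × 10⁷ P. berghei ANKA-infected erythrocytes. Drug was given ip in 0.2 mL daily for 4 consecutive days, 5 mice per group, with chloroquine diphosphate as positive control. Blood smears were taken on day 5. % suppression of parasitemia was calculated against untreated infected controls for each dose.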

The target of assay [10] is T1, Histidine-rich protein PFHRP-II (Plasmodium falciparum). Put plainly: Inhibition of beta-hematin formation; No. The assay is classed as functional.

pIC50: −log10 of the molar value. “And” between values parts separate entries of the source, which are not always exact repeats. Equal values may be shown once. Where only a bound is given, the exact number is not on record here.

As to `C[n+]1c2ccccc2c(Cl)c2[nH]c3cc(Br)ccc3c21`, the pIC50 with MAC15A [1] is 4.64; in the assay with Plasmodium falciparum [2], 5.14.

For the compound `C[n+]1c2ccccc2cc2[n-]c3ccc([N+](=O)[O-])cc3c21`, the pIC50 with MAC15A [1] was 4.45; in the assay with Plasmodium falciparum [2], 6.19; in the assay with A549 [4], 4.45; with Plasmodium falciparum [5], 6.85; in the assay with DLD-1 [6], 4.31. For the same compound, the “beta-hematin formation inhibition (yes/no)” value in assay [3] is “Inhibition”.

In the case of `CC(=O)Nc1ccc2[n-]c3cc4ccccc4[n+](C)c3c2c1`, the negative logarithm of the IC50 (pIC50) in the assay on MAC15A [1] was < 4.00; with A549 [7], 5.30; with Plasmodium falciparum [2], 6.28; with A549 [4], < 4.00; in the assay with DLD-1 [8] it was 4.69; in the assay on Plasmodium falciparum [5] it was 6.33. For the same compound, the pIC50 in the assay on DLD-1 [6] is < 4.00; in the assay on MAC15A [9], 4.81. The Activity with Mus musculus was 13.3% and 14.7%.

For `O=C(O)c1c2nc3ccccc3c-2[nH]c2ccccc12`, the pIC50 in the assay with Plasmodium falciparum [2] is < 4.00. Further, in assay [10], the inhibition entry is “No inhibition”.

Take `C[n+]1c2ccc(Br)cc2c(Cl)c2[nH]c3ccccc3c21`: the negative logarithm of the IC50 (pIC50) in the assay with Plasmodium falciparum [2] was 5.32.

As to `C[n+]1c2ccccc2cc2[n-]c3c([N+](=O)[O-])cc([N+](=O)[O-])cc3c21`, the pIC50 was 4.55 in the assay on MAC15A [1]; 6.19 with Plasmodium falciparum [2]; < 4.00 in the assay with A549 [4]; 6.35 in the assay with Plasmodium falciparum [5]; < 4.00 in the assay on DLD-1 [6]. Moreover, the “beta-hematin formation inhibition (yes/no)” value in [3] is “Inhibition”. Besides, the Activity in the assay on Mus musculus is 20.3% and 30.2%.

For `c1ccc2nc3c(cc2c1)[nH]c1ccccc13` [QUINDOLINE], the pIC50 in the assay on Plasmodium falciparum [2] was < 4.00. Further, the inhibition entry in assay [10] was “No inhibition”.

For `C[n+]1c2ccccc2cc2[nH]c3ccccc3c21` [CRYPTOLEPTINE IODIDE], the negative logarithm of the IC50 (pIC50) with MAC15A [1] was 4.17; with A549 [7] it was 6.26; in the assay on Plasmodium falciparum [2], 6.36; in the assay on A549 [4], 4.21; in the assay on DLD-1 [8] it was 5.84; in the assay with DLD-1 [6], 4.03. In the assay with MAC15A [9], this compound had a pIC50 of 5.02. The inhibition entry in assay [3] was “Inhibition”.

Turning to `C[n+]1c2ccccc2cc2[n-]c3c([N+](=O)[O-])cccc3c21`, the negative-log IC50 (pIC50) in the assay on MAC15A [1] is < 4.00; in the assay with Plasmodium falciparum [2] it was 5.16; with A549 [4], < 4.00; in the assay on Plasmodium falciparum [5], 5.38; in the assay on DLD-1 [6] it was < 4.00. Further, in the assay with Mus musculus, the Activity is 11.9% and 23.5%.

Regarding `C[n+]1c2ccc(Br)cc2cc2[nH]c3ccccc3c21.[I-]`, the pIC50 is < 4.00 in the assay on MAC15A [1]; 5.68 with A549 [7]; 6.59 in the assay with Plasmodium falciparum [2]; < 4.00 in the assay with A549 [4]; 5.64 in the assay with DLD-1 [8]; 6.35 in the assay with Plasmodium falciparum [5]. The negative logarithm of the IC50 (pIC50) with DLD-1 [6] is < 4.00; with MAC15A [9], 5.24. For the same compound, in assay [3], the “beta-hematin formation inhibition (yes/no)” value is “Inhibition”.

Consider `C[n+]1c2ccccc2c(Cl)c2[nH]c3ccccc3c21`, for which the negative-log IC50 (pIC50) with MAC15A [1] was 4.52; with Plasmodium falciparum [2], 6.62; in the assay with Plasmodium falciparum [5] it was 5.78.

For `CCN(CC)CCCC(C)Nc1ccnc2cc(Cl)ccc12.O=P(O)(O)O.O=P(O)(O)O` (centres undefined) [CHLOROQUINE PHOSPHATE], in assay [3], the “beta-hematin formation inhibition (yes/no)” value is “Inhibition”.

Regarding `C[n+]1c2ccccc2cc2[nH]c3ccc(Br)cc3c21.[I-]`, the negative logarithm of the IC50 (pIC50) with MAC15A [1] was 4.18; with Plasmodium falciparum [2], 6.59; in the assay on Plasmodium falciparum [5], 6.72. In assay [3], the “beta-hematin formation inhibition (yes/no)” value is reported as “Inhibition”.

Turning to `C[n+]1c2ccccc2c(Cl)c2[nH]c3ccc(Cl)cc3c21`, the pIC50 in the assay with Plasmodium falciparum [2] was 5.12.

With `C[n+]1c2ccccc2c(Cl)c2[nH]c3cc(Cl)ccc3c21`, the pIC50 is 4.84 in the assay on MAC15A [1] and 4.57 with Plasmodium falciparum [2].

On to `C[n+]1c2ccc(Br)cc2cc2[nH]c3ccc(Br)cc3c21.[I-]`, for which the pIC50 was 7.31 in the assay with Plasmodium falciparum [2], 7.59 in the assay with Plasmodium falciparum [5] and 5.22 in the assay with MAC15A [9]. Further, the “beta-hematin formation inhibition (yes/no)” value in assay [3] is on record as “Inhibition”.

For the compound `NC(=O)c1c2nc3ccccc3c-2[nH]c2ccccc12`, the pIC50 with Plasmodium falciparum [2] is < 4.00. The inhibition entry in assay [10] was “No inhibition”.

As a reminder, the pIC50 is −log10 of the IC50, conventionally taken in molar units.

Source of the values: ChEMBL document CHEMBL1134600, “Synthesis and evaluation of cryptolepine analogues for their potential as new antimalarial agents” (J Med Chem, 2001).
